From PubChem BioAssay
The entries come from a sample that favours hits as a whole.
GASC1 inh – inhibitors of human demethylase GASC-1 KDM4C; Q9H3R0; GST-KDM4C 2-372, H3K9me3 peptide, LANCE TR-FRET; inhibition, % at 12.5 µM; 96,000 tested, 0.15% active;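 active = mean replicate inhibition above about 25%, with at least 55% of replicates also reaching it, limit read from the data, passing the limit was not always enough; inconclusive = only one of those two conditions met; inactive = neither condition met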
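System: N-terminal GST-fused human GASC-1 (KDM4C) fragment, residues 2-372 / Amount: 10 nM GST-KDM4C in enzyme reaction / Also added: H3K9me3 peptide with Fe(II)/2OG / Times: 30 min demethylation and 1 h detection at room temperature / Signal: LANCE TR-FRET / Read-out basis: Fall in 671/618 emission ratio as inhibition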
T cruzi growth-1 – blocks T. cruzi growth in NIH3T3 culture. T. cruzi beta-gal in NIH3T3, GalScreen luminescence, 90 h. inhibition, % at 8.34 µM. 77,000 tested, 5.9% active;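 active = mean inhibition above about 93%, with at least 55% of replicates each passing it, limit read from the data, passing the limit was not always enough; inconclusive = only one of those two conditions holds; inactive = neither condition holds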
IDH1 R132H inh – IDH1 R132H (human) inhibition | IDH1 R132H reductase, diaphorase/resazurin fluorescence, 60 min | 70,000 tested, 0.18% active | inhibition, % at 10 µM | O75874; in the data active = inhibition above about 34%; inconclusive = no clear call, values can overlap the other calls; inactive = below about 11%
Target sequence (O75874 whole entry R132H): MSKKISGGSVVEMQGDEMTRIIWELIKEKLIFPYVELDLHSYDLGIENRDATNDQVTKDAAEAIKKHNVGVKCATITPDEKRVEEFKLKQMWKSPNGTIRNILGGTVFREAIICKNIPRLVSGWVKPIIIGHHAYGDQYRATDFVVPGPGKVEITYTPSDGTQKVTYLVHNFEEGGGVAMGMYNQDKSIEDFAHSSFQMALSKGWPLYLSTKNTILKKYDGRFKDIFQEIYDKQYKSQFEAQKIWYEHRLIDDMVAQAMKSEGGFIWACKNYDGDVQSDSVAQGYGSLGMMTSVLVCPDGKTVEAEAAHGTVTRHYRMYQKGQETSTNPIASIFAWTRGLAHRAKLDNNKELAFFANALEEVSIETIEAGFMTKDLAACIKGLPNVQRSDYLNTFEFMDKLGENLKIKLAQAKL
T cruzi growth-2 – blocks T. cruzi growth in NIH3T3 host cells | 5,600 tested, 72% active | T. cruzi beta-gal in NIH3T3, GalScreen luminescence, 90 h | AID 651739 | inhibition, % at 8.35 µM | shares compounds with T cruzi growth-1;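 active = mean replicate inhibition above about 95% and at least 55% of replicates individually reaching it, limit read from the data; inconclusive = only one of the two criteria is met; inactive = neither criterion is met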
T cruzi growth-3 – inhibitors of T. cruzi proliferation | shares compounds with T cruzi growth-1 | T. cruzi beta-gal in NIH3T3, GalScreen luminescence, 90 h | inhibition, % at 2.09 µM | 5,600 tested, 21% active;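 active = mean inhibition above about 95%, with at least 55% of replicates also reaching it, limit read from the data; inconclusive = meets just one of the two conditions; inactive = meets neither condition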
3T3 cytotox – NIH/3T3 (mouse) viability loss | 5,600 tested, 14% active | shares compounds with T cruzi growth-1 | cytotoxicity (signal decrease), % at 8.35 µM | NIH/3T3 viability, CellTiter-Glo ATP luminescence, 90 h;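 active = mean signal decrease across replicates above about 35% based on untreated-well scatter, with enough replicates individually passing, limit read from the data; inconclusive = no rule stated though some were filed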
3T3 cytotox 2 – NIH/3T3 (mouse) viability loss | 5,600 tested, 56% active | NIH/3T3 viability, CellTiter-Glo ATP luminescence, 90 h | shares compounds with T cruzi growth-1 | inhibition, % at 24.9 µM;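 active = mean loss of cell viability signal at or above a set limit, and enough replicates individually reaching it; inconclusive = meets only the mean limit or only the replicate share; inactive = meets neither condition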
A number is an active result; – = inactive; ? = inconclusive; · = no result shown.

SMILES	GASC1 inh	T cruzi growth-1	IDH1 R132H inh	T cruzi growth-2	T cruzi growth-3	3T3 cytotox	3T3 cytotox 2
Cc1ccc(S(=O)(=O)N(C)C[C@H]2Oc3cc(C#Cc4ccccc4)ccc3S(=O)(=O)N([C@H](C)CO)C[C@@H]2C)cc1	–	·	–	·	·	·	·
C[C@H](CO)N1C[C@H](C)[C@H](CN(C)C(=O)c2ccccc2)OCCCC[C@H](C)Oc2ccc(NS(=O)(=O)c3ccc(Cl)cc3)cc2C1=O	–	101	·	–	–	–	–
COc1ccc([N+](=O)[O-])cc1NC(=O)CN(C)S(=O)(=O)c1ccc(Cl)cc1	·	·	–	·	·	·	·
OC[C@@H]1[C@H](c2ccc(C3=CCCC3)cc2)[C@H]2CN(Cc3cncnc3)CCCCN12	–	?	·	–	–	–	46
CN1CCN(CC(=O)N2N=C(c3c(-c4ccccc4)c4cc(Cl)ccc4[nH]c3=O)CC2c2ccccc2)CC1 (stereo not given)	·	·	–	·	·	·	·
C[C@H]1CN([C@@H](C)CO)C(=O)c2cc(C#Cc3ccccc3F)cnc2O[C@@H]1CN(C)S(=O)(=O)c1ccccc1F	–	115	–	111	–	–	43
CCCC#Cc1ccc2c(c1)O[C@H](CN(C)C(=O)c1ccccc1F)[C@@H](C)CN([C@@H](C)CO)S2(=O)=O	–	–	–	·	·	·	·
CCCC#Cc1ccc([C@@H]2[C@H]3CN(Cc4cncnc4)CCCCN3[C@H]2CO)cc1	–	–	·	·	·	·	·
C[C@H](CO)N1C[C@H](C)[C@@H](CN(C)C(=O)Cc2ccncc2)Oc2ncc(C#Cc3ccccc3F)cc2C1=O	–	?	·	112	–	–	?
CC(=O)N(C)C[C@@H]1Oc2ncc(-c3ccc(C(=O)N(C)C)cc3)cc2C(=O)N([C@@H](C)CO)C[C@H]1C	–	–	–	·	·	·	·
CCCN(C)C[C@H]1OCc2ccccc2-c2ccccc2C(=O)N([C@@H](C)CO)C[C@H]1C	–	–	–	·	·	·	·
C[C@@H]1CCCCO[C@H](CN(C)S(=O)(=O)c2ccccc2)[C@H](C)CN([C@H](C)CO)C(=O)c2cc(NS(=O)(=O)c3ccccc3)ccc2O1	–	107.0	·	115.3	–	–	–
Cc1noc(C)c1S(=O)(=O)N(C)C[C@@H]1OCCCC[C@H](C)Oc2ccc(NS(=O)(=O)c3ccc(Cl)cc3)cc2C(=O)N([C@H](C)CO)C[C@@H]1C	–	98	–	106	–	–	–
C[C@H]1CN([C@@H](C)CO)C(=O)c2cc(NS(=O)(=O)c3ccc(Cl)cc3)ccc2O[C@@H]1CN(C)Cc1ccc(C(=O)Nc2ccccc2N)cc1	–	–	·	·	·	·	·
CS(=O)(=O)N(CC(=O)Nc1ccc(Br)cc1F)c1ccc(F)c(Cl)c1	·	·	–	·	·	·	·
C[C@@H]1CN([C@@H](C)CO)C(=O)c2cccc(NS(=O)(=O)c3cn(C)cn3)c2O[C@H]1CN(C)Cc1ccc(C(=O)O)cc1	–	–	–	·	·	·	·
COc1ccc(S(=O)(=O)N(C)C[C@H]2Oc3c(NC(=O)Nc4cccc5ccccc45)cccc3C(=O)N([C@H](C)CO)C[C@@H]2C)cc1	·	117	·	108	–	–	–
C[C@@H]1CCCCO[C@H](CN(C)C(=O)Nc2ccccc2)[C@H](C)CN([C@H](C)CO)C(=O)c2cc(NC(=O)Nc3ccc(C(F)(F)F)cc3)ccc2O1	–	·	–	·	·	·	·
COc1cccc(-c2ccc([C@H]3[C@@H](CO)N4CCCCN(Cc5cncnc5)C[C@H]34)cc2)c1	–	99	·	108	–	–	45
CCCC#Cc1ccc([C@@H]2[C@H](CO)N3CCCCN(CC4CC4)C[C@@H]23)cc1	–	–	·	·	·	·	·
C[C@@H]1CN([C@@H](C)CO)C(=O)Cc2cc(NS(=O)(=O)c3cn(C)cn3)ccc2O[C@@H]1CN(C)Cc1ccc(Cl)c(Cl)c1	–	–	·	·	·	·	·
COc1ccc(NC(=O)N(C)C[C@H]2OCCCC[C@@H](C)Oc3ccc(NC(=O)Nc4ccc(C(F)(F)F)cc4)cc3C(=O)N([C@@H](C)CO)C[C@H]2C)cc1	–	109	·	105	113	–	–
C[C@@H]1CN([C@@H](C)CO)C(=O)c2cc(NS(=O)(=O)c3ccc(F)cc3)ccc2O[C@H]1CN(C)Cc1ccc(-c2ccccc2)cc1	–	?	–	106	–	–	103
CO[C@@H]1CN(C)C(=O)c2ccc(NS(=O)(=O)c3cccc(F)c3)cc2OC[C@@H](C)N(Cc2cc(F)ccc2F)C[C@@H]1C	–	·	–	·	·	·	·
CN1c2ccc(C#Cc3ccc(F)cc3)cc2[C@@H]2[C@@H](CCN2C(=O)CN2CCOCC2)[C@H]1CO	–	–	·	·	·	·	·
SMILES	GASC1 inh	T cruzi growth-1	IDH1 R132H inh	T cruzi growth-2	T cruzi growth-3	3T3 cytotox	3T3 cytotox 2
COc1cccc(-c2ccc([C@H]3[C@@H](CO)N4CCCCN(Cc5cncnc5)C[C@@H]34)cc2)c1	–	–	·	·	·	·	·
Cc1cc(C(=O)Nc2cccc3c2O[C@@H](CN(C)S(C)(=O)=O)[C@@H](C)CN([C@@H](C)CO)C3=O)n(C)n1	–	–	·	·	·	·	·
O=C(Nc1ccccc1)N[C@@H]1CC[C@@H](CCNS(=O)(=O)c2cccc(F)c2)O[C@@H]1CO	–	–	–	·	·	·	·
COc1ccc(CN(C)C[C@@H]2Oc3ccc(NC(=O)Nc4ccc(F)cc4)cc3CC(=O)N([C@H](C)CO)C[C@@H]2C)cc1	–	·	–	·	·	·	·
CCCC#Cc1ccc2c(c1)O[C@@H](CN(C)C(=O)c1ccccc1)[C@H](C)CN([C@@H](C)CO)S2(=O)=O	–	96	–	102	–	–	62
C[C@@H]1CCCCO[C@@H](CN(C)C(=O)Nc2ccc(C(F)(F)F)cc2)[C@@H](C)CN([C@H](C)CO)C(=O)c2cc(NC(=O)NC3CCCCC3)ccc2O1	–	·	–	·	·	·	·
C[C@H]1CN([C@@H](C)CO)C(=O)c2cc(/C=C/c3ccccc3)cnc2O[C@@H]1CN(C)S(=O)(=O)c1ccc(F)cc1	–	83	–	100	–	–	–
C[C@@H]1CN([C@@H](C)CO)S(=O)(=O)c2ccc(C#CCN(C)C)cc2O[C@@H]1CN(C)C(=O)c1ccccc1F	–	–	–	·	·	·	·
CCc1ccccc1NC(=O)C(C)n1cc([N+](=O)[O-])cn1 (stereo not given)	·	·	–	·	·	·	·
COc1ccc(NC(=O)CSc2nnc(-c3ccncc3)o2)cc1	·	·	–	·	·	·	·
